High-throughput results from PubChem.
Most compounds without a hit are left out; they make up all but 2.1% or so of the library.
ABCB1 inh: blocks JC-1 efflux by human ABCB1 transporter. P08183. CCRF-Adr cells, flow cytometry. inhibition, % at 6.6 µM. 190,000 tested, 0.067% active. AID 1326; in the data active means inhibition above about 40%;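 further: 0% = vehicle and 100% = reference inhibitor; higher value means more JC-1 retained so stronger ABCB1 efflux block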
b-catenin transl: alters nuclear translocation of beta-catenin in HeLa cells | immunofluorescence imaging | nuclear translocation activity, % at 5 µM | 190,000 tested, 0.3% active | AID 1665;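 active means nuclear translocation activity above 50% at 5 µM, with a well cell count of 50 or more; inconclusive means wells under 50 cells across six images, flagged as toxic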;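 further: per-cell ratio of nuclear to cytoplasmic median beta-catenin stain intensity; plate controls were DMSO negative control for no effect and GSK-3 inhibitor IX positive control for full effect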
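System: HeLa cells, endogenous beta-catenin; compound dosing: 5 µM primary single dose, 0.1% DMSO, 0.02–20 µM confirmation series; incubation: 24 h compound exposure at 37°C, 5% CO2; signal: beta-catenin immunofluorescence imaging with DAPI; evaluation: % activation, nuclear-to-cytoplasmic median beta-catenin signal ratio per cell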
MT stabilizer: stabilizes microtubules in HeLa cells; % tubulin-high responders, % at 10 µM; 200,000 tested, 0.83% active; HeLa tubulin immunostaining HCS, 24 h; share of cells brighter than vehicle mean+2SD;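 active means plate Z-score above 3 for both tubulin-high and condensed-nucleus cell shares, with cell loss under 80%, at 10 µM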;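 further: anti alpha tubulin signal scored within the nucleus-defined area of each cell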
ABCG2 block: inhibitors of human ABCG2 transporter, ABCB1 counter-screen; Q9UNQ0; IgMXP3 cells, JC-1 efflux, flow cytometry; inhibition, % at 6.6 µM; 190,000 tested, 0.1% active; AID 1325;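 active means inhibition above 80%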;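 further: 0% = DMSO and 100% = nicardipine control wells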
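test system = two drug-resistant human cell lines, ABCG2 and ABCB1 | amount = 3 million cells/mL final, two lines in 1:1 ratio | reagent = JC-1 transporter substrate | doses = one concentration, 6.6 µM final | incubation = 10 min at 25 °C | signal = flow cytometric JC-1 green MFI at 530 nm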
Autophagy HCS: autophagy modulation, high-content screen; MEF GFP-LC3 puncta imaging; test concentration mostly 10 µM; calls only at 10 µM (by protocol); 190,000 tested, 0.98% active; AID 463193;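 active means percentage of spot-positive cells more than 3 SD above its plate mean, without a fluorescence outlier flag or 80% toxicity; inconclusive means no clear call, values can overlap the other calls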;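 further: spot-positive cell cutoff set from DMSO-treated cells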
Arbovirus inh: arbovirus infection inhibition; arbovirus infection cell-based antiviral screen; 200,000 tested, 0.37% active; AID 1251; inhibition, % at 10 µM; in the data active means inhibition above about 30%
ABCB1 single pt: inhibits human ABCB1 efflux, confirmed at single point; shares compounds with ABCG2 block; 270 tested, 7% active; inhibition, % at 6.6 µM; AID 1451; CCRF-Adr cells, JC-1 efflux, flow cytometry;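 active means inhibition of pump activity above 50%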;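 further: 0% = DMSO and 100% = nicardipine full pump inhibition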
ABCG2 confirm: inhibits human ABCG2 efflux, confirmed at single point; shares compounds with ABCG2 block; inhibition, % at 6.6 µM; AID 1453; IgMXP3 cells, JC-1 efflux, flow cytometry; 270 tested, 6% active;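 active means inhibition above 50%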;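 further: 0% = DMSO wells and 100% = nicardipine pump inhibitor wells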
IgMXP3 autofluor: compound fluoresces at 488/530 nm in IgMXP3 cells | shares compounds with ABCG2 block | compound autofluorescence 488/530 nm, flow; stronger effect = higher value | fluorescence at 6.6 µM | 270 tested, 30% active;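 active means fluorescence in ABCG2-expressing cells above the plate's control-well mean plus 3 SD, cut at about 15 in these data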;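 further: median cell fluorescence with compound minus that of DMSO-treated control cells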
CCRF autofluor: CCRF-Adr autofluorescence flag for ABCB1 confirmation | shares compounds with ABCG2 block | CCRF-Adr cells, compound autofluorescence 488/530 nm, flow cytometry; stronger effect = higher value | fluorescence at 6.6 µM | 270 tested, 30% active | AID 1483;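 active means fluorescence beyond the plate control mean plus 3 SD, with a fluorescence-to-maximum score over 2, cut at about 25 in these data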
Numbers without * were called inactive; i = inactive; ? = inconclusive; nt = not tested or not shown; + = active, no number.

SMILES	ABCB1 inh	b-catenin transl	MT stabilizer	ABCG2 block	Autophagy HCS	Arbovirus inh	ABCB1 single pt	ABCG2 confirm	IgMXP3 autofluor	CCRF autofluor
O=C(O)c1ccc(N/N=C/c2ccc3c(c2)OCO3)cc1	-0.4	-1.9	1.8	1.0	i	-6.4	nt	nt	nt	nt
Cc1cc(C)c(C#N)c(SCc2ccccc2[N+](=O)[O-])n1	7.2	0.3	2.4	100.6*	i	-7.0	6.5	48.4	-1.09	-1.99
O=C(NCCN1CCOCC1)c1ccc2c(c1)N(Cc1c(F)cccc1Cl)C(=O)c1ccccc1S2	13.8	-1.4	4.3	-5.2	i	-19.0	nt	nt	nt	nt
COC(=O)c1sc2cc([N+](=O)[O-])cc(SCC(C)C)c2c1N	61.1*	-3.4	2.9	153.8*	+	1.2	-1.6	22.2	45.8*	112*
COc1cccc(/C=C(/C(=O)OCC(=O)NC2CCCC(C)C2C)c2ccccc2)c1 (stereo not given)	9.1	nt	1.7	78.8	i	-17.2	4.5	23.3	-1.44	-4.04
NC(=O)C1c2ccccc2CSc2ccccc21 (stereo not given)	-0.1	2.9	2.8	-4.8	i	-3.3	nt	nt	nt	nt
O=C(CCCCCn1c(=S)[nH]c2ccc(Br)cc2c1=O)NCC1CCCO1 (stereo not given)	2.7	nt	1.7	81.1*	i	-3.4	7.9	34.0	15.1*	71.6*
CCCN(CCC)CCOc1cc(C)ccc1C(C)C	137.3*	2.9	4.8	+	i	0.8	0.8	-0.8	13.3	37.3*
Cc1oc2c(C)c3oc(=O)c4c(c3cc2c1C)CCCC4	2.1	-3.3	7.7	75.2	i	3.1	8.3	18.0	11.6	15.4
C=CCNC(=O)CSc1nnc(-c2ccncc2)n1CCc1ccccc1	0.1	4.3	2.6	0.2	i	2.8	nt	nt	nt	nt
COC(=O)[C@@H]1CC[C@H](C)[C@@H](c2ccc(C)cc2)N1C(=O)c1ccc(/C=N/O[C@@H](C)c2cn([C@H](CO)Cc3ccccc3)nn2)cc1	42.5*	nt	4.8	43.9	i	-30.8	34.0	5.2	2.91	15.5
Cc1nn(C)c(C)c1NS(=O)(=O)c1ccc(N2CCCC2=O)cc1	-0.2	5.3	6.1	-0.1	i	-13.3	nt	nt	nt	nt
Cc1ccc(N=Cc2c(O)n(-c3nccs3)c(=O)c3ccccc23)cc1	41.3*	-1.8	8.5	73.4	i	-14.6	4.6	36.8	-0.29	8.76
Cc1nc2cc(-c3cccc(F)c3)nn2c(N2CCN(C(=O)c3ccco3)CC2)c1C	63.4*	nt	1.9	90.7*	i	1.6	51.5*	50.2*	-2.29	-4.79
CN(C)c1ccc(P(=O)(Nc2cccc(C(F)(F)F)c2)N2CCOCC2)c(NC(=O)c2cccs2)c1 (stereo not given)	50.7*	-3.3	3.1	19.1	i	7.3	74.7*	26.4	-2.19	-4.64
O=C(O)/C=C/c1cn(Cc2ccccc2)nc1-c1ccccc1	0.6	-0.8	2.8	2.2	i	4.4	nt	nt	nt	nt
O=C(c1cc([N+](=O)[O-])ccc1N1CCOCC1)N1CCCCC1	3.4	-4.7	2.3	18.2	i	-6.6	nt	nt	nt	nt
CCN1/C(=C\C=C(C(C)=O)C(C)=O)Sc2ccccc21	-4.0	nt	32.2	25.9	i	-3.2	nt	nt	nt	nt
CC(=O)c1c(C)[nH]c(C(=O)OCC(=O)Nc2cc(Cl)ccc2[N+](=O)[O-])c1C	6.2	-3.3	3.2	9.0	i	8.3	9.1	34.1	4.51	11.7
Cc1nc(NC2=NCN(CC3CCCO3)CN2)nc2ccccc12 (stereo not given)	nt	nt	5.0	nt	i	nt	nt	nt	nt	nt
Cc1ccc(C(=O)N/N=C2\CCSC2)cc1[N+](=O)[O-]	0.8	2.7	3.5	5.6	i	-9.3	nt	nt	nt	nt
COc1ccc(CCNc2cc(N3CCN(C(=O)c4ccc(C)cc4)CC3)ccc2[N+](=O)[O-])cc1OC	36.6	-1.7	3.2	22.4	i	-1.4	26.2	33.7	-1.99	-0.84
COc1ccc(S(=O)(=O)c2c(C)c(NS(=O)(=O)c3ccccc3)cc(C)c2O)cc1	0.4	-1.0	2.9	0.5	i	-22.8	nt	nt	nt	nt
CCCN1C(=O)/C(=C\C=C2\N(CC)c3ccccc3C2(C)C)SC1=S	68.2*	0.3	26.8	104.0*	+	-2.8	-27.1	4.8	63*	252*
Cc1cc([N+](=O)[O-])ccc1NC(=O)Nc1ccccc1F	1.8	0.4	3.8	105.5*	i	-6.6	1.4	40.4	-0.99	3.96
SMILES	ABCB1 inh	b-catenin transl	MT stabilizer	ABCG2 block	Autophagy HCS	Arbovirus inh	ABCB1 single pt	ABCG2 confirm	IgMXP3 autofluor	CCRF autofluor
N#CC1=C(N)OC2=C(CCc3ccccc32)C1c1ccccc1 (stereo not given)	0.5	18.2	5.6	4.0	i	-30.7	nt	nt	nt	nt
Clc1ccc(/C=N/Nc2nc(Cl)nc3ccccc23)cc1	0.0	-1.7	1.9	0.2	i	-0.6	nt	nt	nt	nt
COc1ccc(CCNC(=O)COC(=O)/C=C/c2ccc(OC)c(OC)c2)cc1	0.4	-0.4	3.9	88.7*	i	-4.5	0.8	56.0*	-2.09	-3.79
O=S(=O)(c1ccc(Cl)cc1)N1CCN=C1SCc1ccc(Cl)c(Cl)c1	-0.5	0.9	3.5	85.9*	i	-1.4	-6.8	0.3	-1.29	15.6
COc1cc(C(=O)OC2CCN(C)CC2)cc(OC)c1OC	0.5	-0.2	5.9	1.7	i	-2.9	nt	nt	nt	nt
CCN(CC)c1cc(C)c2cc(NC(=O)c3ccccc3OC)ccc2n1	-0.2	nt	2.1	2.1	i	-16.4	nt	nt	nt	nt
Cc1ccc(C(=O)N2CCN(c3ccc(C(F)(F)F)cn3)CC2)cc1	0.8	0.4	2.3	3.3	i	7.7	nt	nt	nt	nt
CCn1c(SCC(=O)Nc2nc(C)cs2)nnc1-c1cccnc1	0.5	1.2	4.0	2.5	i	11.5	nt	nt	nt	nt
O=C(c1cccc(S(=O)(=O)Nc2cccc(C(F)(F)F)c2)c1)N1CCOCC1	nt	0.3	nt	nt	nt	nt	nt	nt	nt	nt
CN1C(=O)C(O)(CC(=O)c2cccnc2)c2ccccc21 (stereo not given)	0.8	-0.5	1.7	4.5	i	-8.0	nt	nt	nt	nt
N#Cc1c(C(F)(F)F)cc(-c2ccccc2)[nH]c1=O	0.1	nt	0.9	2.0	i	22.5	nt	nt	nt	nt
O=C1C2C3C=CC(C3)C2C(=O)N1CCN1CCN(Cc2ccc([N+](=O)[O-])cc2)CC1 (stereo not given)	3.9	2.1	1.8	2.2	i	2.9	nt	nt	nt	nt
